# Most compounds without a hit are left out; they make up all but 2.7% or so of the library.
# Hep lipid drop – modulators of hepatic lipid droplet formation | AML12 mouse hepatocytes, oleate lipid droplets, BODIPY imaging | inhibition, % at 6.5 µM | 0.4% of 240,000 active;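 active = lipid droplet intensity inhibited by at least 50%, with more than 500 cells counted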
#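 Test system: AML12 hepatocytes (mouse); reagent: oleate loading, 100 µM; dosing: one dose, 6.5 µM compound; incubation: overnight exposure; signal: fluorescence imaging, 20x objective, two fields per well; read-out basis: % inhibition of corrected integrated BODIPY droplet signal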
# NTR1 agonist – activates human neurotensin receptor 1; NTR1-U2OS beta-arrestin-GFP spot imaging, agonist mode; 0.17% of 330,000 active; activation, % at 20 µM; AID 493036; P30989;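 active = activation at or above 40% of the spot to cytoplasm intensity ratio, with at least 20 cells analyzed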
# HTR2A ag – agonists of mouse serotonin 5-HT2A receptor (HTR2A) | CHO-K1 mHTR2A beta-arrestin complementation, luminescence; percent of 30 µM serotonin response | activation, % at 7.6 µM | 0.66% of 360,000 active | AID 624169;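 active = activation above a run cutoff, the mean activation of all tested compounds plus 3 SD, cut at about 14% in these data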
# Target sequence (P35363 whole entry, looked up): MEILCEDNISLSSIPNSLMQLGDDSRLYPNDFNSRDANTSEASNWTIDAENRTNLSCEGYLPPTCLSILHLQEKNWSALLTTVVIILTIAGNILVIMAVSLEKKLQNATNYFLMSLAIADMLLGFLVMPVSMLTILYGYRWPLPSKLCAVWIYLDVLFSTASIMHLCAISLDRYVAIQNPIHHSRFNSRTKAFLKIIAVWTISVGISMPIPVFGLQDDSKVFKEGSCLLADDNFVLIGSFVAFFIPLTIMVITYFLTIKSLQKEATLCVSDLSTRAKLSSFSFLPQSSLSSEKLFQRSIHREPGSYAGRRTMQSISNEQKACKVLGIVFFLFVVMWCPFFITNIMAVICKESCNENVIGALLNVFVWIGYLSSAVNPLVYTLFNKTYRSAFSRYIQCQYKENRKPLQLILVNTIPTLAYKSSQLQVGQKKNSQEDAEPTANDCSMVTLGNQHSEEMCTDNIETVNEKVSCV
# MC4R ag barr – human MC4R agonism via beta-arrestin; AID 540308; U2OS MC4R beta-arrestin complementation, luminescence; percent of melanotan II response, DMSO zero; activation, % at 8.9 µM; 0.98% of 360,000 active; P32245;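 active = activation above a per-plate cutoff, the mean activation of sample wells on that plate plus 3 SD, cut at about 8% in these data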
# MC4R antag cAMP – antagonists of human melanocortin 4 receptor (MC4R); P32245; inhibition, % at 6.5 µM; 0.48% of 360,000 active; MC4R-expressing cells, MTII-stimulated cAMP, LANCE TR-FRET;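 active = inhibition above its plate's cutoff, the mean of tested wells on that plate plus 3 SD, cut at about 29% in these data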
#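 material = U2OS cells stably expressing human melanocortin 4 receptor (MC4R) | also added = Melanotan II challenge | dosing = single nominal compound dose of 6.5 µM | detection = TR-FRET with Eu-cAMP and labeled anti-cAMP, 671 nm | replication = singlicate | timing = compound 30 min, challenge 1 h, detection 1 h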
# PREPL inh – inhibits the human prolyl oligopeptidase-like enzyme | inhibition, % at 5.96 µM | AID 2751 | 0.68% of 320,000 active | Q4J6C6 | recombinant PREPL, fluorescence polarization activity-based probe; in the data active = inhibition above about 43%
# U2OS cAMP counter – nonselective cAMP signaling inhibitor, MC4R antagonist counter-screen; shares compounds with MC4R antag cAMP; parental U2OS, forskolin cAMP, LANCE TR-FRET; inhibition, % at 6.5 µM; 26% of 1,600 active; AID 602193;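 active = mean inhibition over triplicates above the low-control well mean plus 3 SD, set per campaign, cut at about 13% in these data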;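 note: signal is single emission at 671 nm which falls as cellular cAMP rises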
# MC4R antag conf – human MC4R cAMP antagonism confirmation. inhibition, % at 6.5 µM. shares compounds with MC4R antag cAMP. AID 602195. MC4R-expressing cells, MTII-stimulated cAMP, TR-FRET. 27% of 1,600 active; in the data active = inhibition above about 29%
# Numbers stand for hits; n = inactive; x = no result shown.
SMILES,Hep lipid drop,NTR1 agonist,HTR2A ag,MC4R ag barr,MC4R antag cAMP,PREPL inh,U2OS cAMP counter,MC4R antag conf
O=C(CN1C(=O)NC2(CCCC2)C1=O)Nc1cc(S(=O)(=O)N2CCCCC2)ccc1Cl,x,n,n,n,n,n,x,x
Cc1ccc(S(=O)(=O)n2cccc2/C=C/[N+](=O)[O-])cc1,x,x,n,n,38,x,n,n
C=C(C)COc1ccc(-c2ncncc2-c2ccc(Br)cc2)c(O)c1,n,n,n,n,n,n,x,x
CCOC(=O)c1sc(N2N=C(C)/C(=C\c3ccc(OCC(=O)OC)cc3)C2=O)nc1C,n,n,n,n,31,n,n,n
CCOC(=O)CNC(=O)CSc1nc2c(C)cccc2cc1CC,n,n,n,n,34,n,n,n
COc1ccc(C2CC(c3ccc(F)cc3)Nc3nc(N)nn32)cc1 (stereo unspecified),n,n,n,n,n,n,x,x
COc1ccc(OCC(=O)N2c3ccccc3CC2C)c([N+](=O)[O-])c1 (stereo unspecified),x,n,n,n,n,n,x,x
CO/N=C(\c1nonc1N)N1CCN(c2ccc([N+](=O)[O-])cc2Cl)CC1,x,n,n,n,n,n,x,x
Cc1cc(C)nc(NS(=O)(=O)c2ccc(NC(=O)C3COc4ccccc4O3)cc2)n1 (stereo unspecified),n,n,n,n,29,n,n,n
O=[N+]([O-])c1cc(-c2nc(-c3ccncc3)no2)ccc1Cl,n,n,n,n,39,n,18,47
CCOC(=O)C(=Cc1ccc(-n2ccnc2)cc1)C(=O)OCC,n,n,n,n,34,n,n,n
COc1cccc(NS(=O)(=O)c2ccc(-n3cccn3)cc2)c1,n,n,n,n,n,n,x,x
NC(=O)c1cccc2ccccc12,n,n,n,n,32,n,n,n
NNC(=O)CNC(=O)C12CC3CC(CC(C3)C1)C2,n,n,n,n,29,n,n,n
N#CCC(=O)Nc1ccc(C(=O)OCC(=O)Nc2ccccc2Sc2ccccc2)cc1,n,n,n,n,31,n,n,n
COC(=O)c1sc(-c2cccs2)cc1NC(=O)/C=C/C(=O)O,n,n,n,n,32,n,n,n
Cc1nn(-c2ccccc2)c2c1C(c1ccc([N+](=O)[O-])cc1)N1C(=N2)C(=O)Nc2ccccc21 (stereo unspecified),n,n,n,n,n,n,x,x
COc1ccc2c(C#CCCO)c(-c3ccc(S(C)(=O)=O)cc3)sc2c1,x,n,n,n,36,n,n,n
COC(=O)C1=C(NC(=O)COc2ccc(Cl)cc2Cl)CCS1,n,n,n,n,n,n,x,x
O=[N+]([O-])c1ccc2c(c1)CO[C@@]21O[C@H](CCO)C[C@H](O)[C@H]1O,x,x,n,x,x,x,x,x
Cc1c(C(=O)NNC(=S)Nc2cccc(Cl)c2)nnn1-c1ccccc1,n,n,n,n,n,n,x,x
COc1ccc(/C=C/C(=O)c2ccccn2)cc1,n,n,n,n,n,n,x,x
CCOC(=O)C1Cc2ccccc2C(=O)O1 (stereo unspecified),x,n,n,n,n,n,x,x
COc1ccc(-c2noc(CN(C)CCC3CCCCO3)n2)cc1 (stereo unspecified),n,n,n,n,32,n,n,n
Cc1cccc2cc(C#N)c(SCC(=O)NCc3cccs3)nc12,n,n,n,n,39,n,41,80
CC1=C(CO)C(=O)OC([C@@H](C)C2CC[C@H]3C4C[C@H]5O[C@]56[C@@H](O)C=CC(=O)[C@]6(C)C4CC[C@]23C)C1 (stereo partly specified),n,x,n,n,39,n,n,48
CC(C)c1ccc(C2NC(=O)c3ccccc3O2)cc1 (stereo unspecified),n,n,n,n,n,n,x,x
CCN(CC(=O)NCc1cccs1)C(=O)/C=C/c1ccc(OC)c(OC)c1,x,n,n,n,n,n,x,x
CCCn1c2ccccc2c2cnn(CC(=O)NCCCN3CCN(c4ccccc4)CC3)c(=O)c21,n,n,n,n,n,n,x,x
